Source: PubChem
RBBP9 inhibitor = blocks human serine hydrolase RBBP9; O75884; recombinant RBBP9, FP-Rh probe fluorescence polarization; inhibition, % at 7.94 µM; 220,000 tested, 0.2% active; AID 1515;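 active means inhibition above the campaign mean of all tested compounds plus 3 SD, cut at about 14% in these data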
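Test system – recombinant human RBBP9 · Input – RBBP9 2.5 µM in dispensing solution, pre-mixing · Medium – Tris buffer pH 8.0, NaCl, Pluronic · Schedule – preincubation 30 min plus labeling 45 min at 25 °C · Measured by – fluorescence polarization · Measure – % inhibition · Controls – DMSO and no-protein wells · Replicates – one well per compound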
DTT redox prof = compounds producing H2O2 with reducing agent – biochemical, NIH compound library profiling, artefact control for MLSCN library redox annotation, primary screen | activation, % at 10 µM | AID 878 | 200,000 tested, 0.03% active | DTT-dependent redox cycling H2O2, phenol red/HRP absorbance; 100% = 100 µM peroxide control, 0% = buffer;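 active means activation of at least 50% relative to the plate's high and low controls in the primary single-dose screen; inactive means activation below 50%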;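 further: compound incubated with DTT at 0.8 mM final as the reducing agent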
Wee1 degr inh = inhibitors of human Wee1 degradation; P30291; HeLa Luc-Wee1K328M stability, luciferase luminescence; 100% = proteasome inhibitor MG132 effect; reporter increase, % at 5 µM; 220,000 tested, 1.2% active; AID 1321;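 active means activation above the mean of all tested compounds plus 3 SD, set per screening run, cut at about 8.8% in these data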;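 further: cells exposed to compound for 20 h before luminescence read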
PKD1 inh = blocks activity of human protein kinase D1 | Q15139 | PKD1 kinase fluorescence polarization assay | inhibition, % (test concentration not listed) | 200,000 tested, 0.056% active | AID 797; in the data active means inhibition above about 50%
Target sequence (Q15139 whole entry, looked up): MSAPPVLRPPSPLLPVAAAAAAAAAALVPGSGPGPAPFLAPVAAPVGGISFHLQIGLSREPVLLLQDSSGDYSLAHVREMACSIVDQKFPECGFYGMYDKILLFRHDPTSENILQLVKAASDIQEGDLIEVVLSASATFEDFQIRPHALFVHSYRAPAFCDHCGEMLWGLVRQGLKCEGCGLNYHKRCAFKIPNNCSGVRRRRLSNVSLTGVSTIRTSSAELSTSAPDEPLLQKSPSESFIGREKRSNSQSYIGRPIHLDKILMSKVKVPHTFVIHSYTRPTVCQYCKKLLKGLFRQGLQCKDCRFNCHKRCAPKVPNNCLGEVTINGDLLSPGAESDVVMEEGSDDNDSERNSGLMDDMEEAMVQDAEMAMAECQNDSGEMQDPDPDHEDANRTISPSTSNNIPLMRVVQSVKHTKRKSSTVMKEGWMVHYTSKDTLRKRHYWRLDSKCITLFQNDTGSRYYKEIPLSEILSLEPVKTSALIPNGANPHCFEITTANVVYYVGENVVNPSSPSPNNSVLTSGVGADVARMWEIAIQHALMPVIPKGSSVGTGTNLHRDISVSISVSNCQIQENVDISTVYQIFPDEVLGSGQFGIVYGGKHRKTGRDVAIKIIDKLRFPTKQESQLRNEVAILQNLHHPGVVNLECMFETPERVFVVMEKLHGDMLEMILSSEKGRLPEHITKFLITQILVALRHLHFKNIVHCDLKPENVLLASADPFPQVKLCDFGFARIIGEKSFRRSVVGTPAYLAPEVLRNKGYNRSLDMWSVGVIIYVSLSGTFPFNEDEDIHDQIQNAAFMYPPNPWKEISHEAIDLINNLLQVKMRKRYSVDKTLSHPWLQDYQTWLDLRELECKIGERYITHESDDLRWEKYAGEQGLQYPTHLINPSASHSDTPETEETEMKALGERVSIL
p97 ATPase inh = human p97 ATPase inhibition. P55072. recombinant p97 ATPase, Kinase-Glo ATP luminescence, 3 h. inhibition, % at 8 µM. 220,000 tested, 0.42% active; in the data active means inhibition above about 15%
Arbovirus anti = blocks arbovirus infection | arbovirus infection cell-based antiviral screen | inhibition, % at 10 µM | 200,000 tested, 0.37% active; in the data active means inhibition above about 30%
Wee1 degr conf = confirmation of human Wee1 degradation inhibitors. shares compounds with Wee1 degr inh. HeLa Luc-Wee1K328M degradation, luminescence; vehicle 0%, proteasome-blocked wells 100%. activation, % at 5 µM. 1,100 tested, 4% active. AID 1410; in the data active means activation above about 8.9%
Numbers stand for hits; - = inactive; . = no result given. The list is not random: actives were taken first. Their share in the collection is about 2.2%.

SMILES | RBBP9 inhibitor | DTT redox prof | Wee1 degr inh | PKD1 inh | p97 ATPase inh | Arbovirus anti | Wee1 degr conf
c1ccc2nc(-c3ccc4c(c3)OCO4)ccc2c1 | - | - | 10 | - | - | - | -
COc1ccc(CN2CCN(C(=O)C3CCC(CNS(=O)(=O)c4ccccc4)CC3)CC2)c(OC)c1OC (stereo unspecified) | - | - | - | - | - | - | .
CCOC(=O)CSc1nc(-c2ccncc2)ccc1C#N | - | - | 14.4 | - | - | - | -
COc1cccc(C(=O)NC(=S)NCc2ccco2)c1 | - | - | 14 | - | - | - | -
CCC1(C)Cc2ccccc2-c2nc(NCCCO)[nH]c(=O)c21 (stereo unspecified) | - | . | - | . | - | . | .
Clc1cccc(Cl)c1-c1nnc2cccc(Cl)n12 | - | - | 11.9 | - | - | - | -
N#CC(c1ccc(Cl)nn1)c1c(F)cccc1Cl (stereo unspecified) | - | - | - | - | - | - | .
CC(=O)Nc1cccc(/C(C)=N/NS(=O)(=O)c2ccccc2)c1 | - | - | - | - | - | - | .
CCN(CC)c1ccc(/C=N/NC(=S)NC)c(O)c1 | - | - | 13.9 | - | - | - | -
CNCC(O)COc1cccc(OC)c1 (stereo unspecified) | - | - | 11 | - | - | - | -
Cc1cc(C)c(S(=O)(=O)N(C)CC(=O)NC2CCCC2)c(C)c1 | - | - | - | - | - | - | .
O=C(c1ccc(Br)o1)N1CCc2ccccc21 | - | - | 13 | - | - | - | -
O=C(CCc1ccccc1)Nc1ccc(Cl)cn1 | - | - | - | - | - | - | .
COc1ccc(NC(=S)Nc2ccccc2C(F)(F)F)cc1 | - | - | 17.1 | - | - | - | -
Cc1nn(-c2ccccc2)c2c1C(O)n1c(nc3ccccc31)S2 (stereo unspecified) | - | - | - | - | - | - | .
O=C(CSc1nnc(-c2ccc3c(c2)OCO3)o1)Nc1ncc(C(F)(F)F)cc1Cl | - | - | - | - | - | - | .
COc1ccc(OC)c(S(=O)(=O)N2CCC(C(=O)Nc3cccc(C)c3)CC2)c1 | - | - | 11 | - | - | - | -
CCCOc1ccc(C(=O)CCN2CCN(C(=O)OCC)CC2)cc1 | - | - | 17 | - | - | - | -
CCOC(=O)C1(Cc2cccc(OC)c2)CCN(CC2CC=CCC2)CC1 (stereo unspecified) | - | - | 12.4 | - | - | - | -
CCOc1ccccc1NC(=S)NCc1ccco1 | - | - | 12 | - | - | - | -
O=c1c2cc(Br)ccc2nc(-c2ccc([N+](=O)[O-])cc2)n1O | - | - | - | - | - | - | .
Cc1csc(NC(=O)c2ccco2)c1C(=O)c1ccccc1 | - | . | 12 | . | - | . | -
C=CCC1(C#N)C(SC)=NC2=C(C(=O)CC(C)(C)C2)C1c1ccc(Br)cc1 (stereo unspecified) | - | - | - | - | - | - | .
CC(C)(C)c1ccc(OCc2ccc(C(=O)N3CCOCC3)o2)cc1 | - | - | 13 | - | - | - | -
Cc1cc(C)n(/N=C/c2cc([N+](=O)[O-])ccc2O)c(=O)c1 | - | - | - | - | - | - | .
SMILES | RBBP9 inhibitor | DTT redox prof | Wee1 degr inh | PKD1 inh | p97 ATPase inh | Arbovirus anti | Wee1 degr conf
O=C1CCc2cc(S(=O)(=O)NC(Cc3ccccc3)C(=O)NC3CCCCC3)ccc2N1 (stereo unspecified) | - | - | 28 | - | - | - | -
S=C(NCc1ccco1)Nc1ccc(Oc2ccccc2)cc1 | - | - | 11 | - | - | - | -
CCSc1nn2c(=O)c3ccccc3nc2s1 | - | - | 15.0 | - | - | - | -
COCCNc1nc(-c2ccccc2)nc2ccccc12 | - | - | - | - | - | - | .
CCN1CCCC1CNCc1ccc(OCc2ccc(Cl)nc2)c(OC)c1 (stereo unspecified) | - | . | 14.6 | . | - | . | -
Cc1c(C(=O)N2CCc3ccccc32)oc2ccccc12 | - | - | 11 | - | - | - | -
C=CCn1c(SCC(=O)Nc2cc(C)ccc2OC)nnc1-c1ccco1 | - | - | 14.8 | - | - | - | -
COc1ccc(CNC(=O)Cn2nnc(-c3ccc(NC(=O)C4CCCCC4)cc3)n2)cc1 | - | - | - | - | - | - | .
C#CCN(CC=C)C(=O)CCc1nnc(COc2ccccc2)o1 | - | - | 16 | - | - | - | -
COc1cccc(C2C=C(c3ccc(Br)s3)Nc3ncnn32)c1OC (stereo unspecified) | - | - | - | - | - | - | .
CCOCC(=O)N1CCN(c2ccccc2OC)CC1 | - | - | - | - | - | - | .
CC(C)(C)c1ccc(C2(C)NC(=O)N(CC(=O)Nc3ccc4c(c3)OCO4)C2=O)cc1 (stereo unspecified) | - | - | 14.1 | - | - | - | -
Cc1ccc(OCCSc2nc(N)cc(N)n2)cc1 | - | - | 11.4 | - | - | - | -
O=C(NCCc1ccccc1)c1c(F)c(F)c(F)c(F)c1F | - | - | 24 | - | - | - | -
CC(=O)/C=C(\C)Nc1ccccc1O | - | . | - | . | - | . | .
COc1ccc(C(C(=O)Nc2ccc(C(C)C)cc2)N(Cc2ccco2)C(=O)CC2NC(=O)NC2=O)cc1 (stereo unspecified) | - | - | 15.8 | - | - | - | -
OC[C@@H]1CCCN1Cc1nc(-c2cccs2)no1 | - | - | 11 | - | - | - | -
O=C(NCC(c1ccco1)N1CCN(c2ccccc2)CC1)c1ccc2c(c1)OCO2 (stereo unspecified) | - | - | - | - | - | - | .
CCC(C)(C)n1nnnc1C(c1ccc2ncccc2c1)N1CCN2CCCC2C1 (stereo unspecified) | - | - | - | - | - | - | .
O=C(C[n+]1cn(C(F)F)c2ccccc21)c1ccc(OC(F)F)cc1 | - | - | 15 | - | - | - | -
COc1cc2c(=O)n(CCC(=O)NCC3CCCO3)c(=O)n(CC(=O)c3ccc(Cl)cc3)c2cc1OC (stereo unspecified) | - | - | - | - | - | - | .
O=C1CSC(c2ccccn2)N1c1ccccc1F (stereo unspecified) | - | - | - | - | - | - | .
CC1Cc2ccccc2N1CC(=O)NC(c1ccccc1)c1ccccc1 (stereo unspecified) | - | - | - | - | - | - | .
CN(C)S(=O)(=O)c1cccc(-c2csc(N/N=C/c3ccco3)n2)c1 | - | . | - | . | - | . | .
CC1CCCC(NC(=O)COC(=O)CN2C(=O)C3CCCCC3C2=O)C1C (stereo unspecified) | - | - | - | - | - | - | .
SMILES | RBBP9 inhibitor | DTT redox prof | Wee1 degr inh | PKD1 inh | p97 ATPase inh | Arbovirus anti | Wee1 degr conf
Cn1c(=O)oc2cc(S(=O)(=O)N3CCOCC3)ccc21 | - | - | - | - | - | - | .
CCC(C)NS(=O)(=O)c1ccc(OCC(=O)Nc2ccc(F)cc2F)cc1 (stereo unspecified) | - | - | - | - | - | - | .
CCSc1nnc(NC(=O)c2cc(C)nc3ccccc23)s1 | - | - | 11.0 | - | - | - | -
O=C(Nc1ccc2c(c1)CCC2)c1ccc(F)cc1 | - | - | 17.4 | - | - | - | -
CNC(=S)NCc1ccc2[nH]c3c(c2c1)CCCC3 | - | - | 11.3 | - | - | - | -
O=[N+]([O-])c1cc(/C=N/N2CCN(Cc3ccccc3)CC2)ccc1Cl | - | - | 15 | - | - | - | -
CCCc1cc(-c2n[nH]c(C)c2-c2ccc(C(=O)OCC)o2)c(O)cc1O | - | - | - | - | - | - | .
